Measured values taken from ChEMBL document CHEMBL1149817, “Epimers of bicyclo[2.2.2]octan-2-ol derivatives with antiprotozoal activity” (Eur J Med Chem, 2008).

Columns and labels:
Plasmodium falciparum = assay: Antiprotozoal activity against chloroquine and pyrimethamine-resistant Plasmodium falciparum K1; format: functional, organism-based
Procedure, shortened: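 Read-out was IC50 against the K1 strain of P. falciparum, which is resistant to chloroquine and pyrimethamine. The table footnote gives values from two independent experiments.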

[1] = test system: Trypanosoma brucei rhodesiense; assay: Antiprotozoal activity against Trypanosoma brucei rhodesiense STIB900; format: functional, organism-based
L6 = assay: Cytotoxicity against rat L6 cells; format: cell-based

Row | SMILES | IC50 (Plasmodium falciparum; Plasmodium falciparum, K1) | IC50 [1] | IC50 (L6; l6) | IC50 (Plasmodium falciparum) | IC50 ([1]; Trypanosoma brucei) | IC50 (L6; Rattus norvegicus, L6)
1 | O=C(OC1CC2(N3CCCCC3)CC(c3ccccc3)C1C(c1ccccc1)C2)c1ccccc1 (racemic) | 0.77 µM | 3.12 µM | 17.2 µM | – | – | –
2 | O=C(OC1CC2(N3CCCC3)CC(c3ccccc3)C1C(c1ccccc1)C2)c1ccc(Cl)cc1 (stereo in doubt; 5b) | – | 6.27 µM | 74.9 µM | 0.47 µM | – | –
3 | CN(C)C12CC(O)C(C(c3ccccc3)C1)C(c1ccccc1)C2 (racemic) | – | 3.64 µM | 158 µM | 13.1 µM | – | –
4 | CN(C)C12CC(OC(=O)c3cccnc3)C(C(c3ccccc3)C1)C(c1ccccc1)C2 (stereo in doubt; 6a) | – | 15.9 µM | 171 µM | 1.49 µM | – | –
5 | CN(C)C12CC(OC(=O)c3ccncc3)C(C(c3ccccc3)C1)C(c1ccccc1)C2 (racemic; 11a) | – | – | 12.5 µM | 0.49 µM | 1.68 µM | –
6 | O=C(OC1CC2(N3CCCCC3)CC(c3ccccc3)C1C(c1ccccc1)C2)c1ccncc1 (racemic; 11c) | 0.62 µM | 3.35 µM | 21.3 µM | – | – | –
7 | O=C(OC1CC2(N3CCCC3)CC(c3ccccc3)C1C(c1ccccc1)C2)c1ccccc1 (stereo in doubt; 4b) | – | 4.95 µM | 5.08 µM | 4.5 µM | – | –
8 | O=C(OC1CC2(N3CCCC3)CC(c3ccccc3)C1C(c1ccccc1)C2)c1cccnc1 (racemic) | – | – | – | 2.34 µM | 1.07 µM | 18.7 µM
9 | CN(C)C12CC(OC(=O)c3ccccc3)C(C(c3ccccc3)C1)C(c1ccccc1)C2 (stereo in doubt; 4a) | – | 1.53 µM | 9.88 µM | 2.47 µM | – | –
10 | O=C(OC1CC2(N3CCCC3)CC(c3ccccc3)C1C(c1ccccc1)C2)c1ccccc1 (racemic) | – | 0.96 µM | – | 0.8 µM | – | 8.41 µM
11 | OC1CC2(N3CCCC3)CC(c3ccccc3)C1C(c1ccccc1)C2 (racemic) | 1.23 µM | – | – | – | 2.53 µM | 35.4 µM
12 | CN(C)C12CC(OC(=O)c3ccncc3)C(C(c3ccccc3)C1)C(c1ccccc1)C2 (racemic; 7a) | – | 3.16 µM | 26.1 µM | 1.14 µM | – | –
13 | CN(C)C12CC(OC(=O)c3cccnc3)C(C(c3ccccc3)C1)C(c1ccccc1)C2 (racemic) | – | 1.52 µM | 12.2 µM | 0.5 µM | – | –
14 | O=C(OC1CC2(N3CCCCC3)CC(c3ccccc3)C1C(c1ccccc1)C2)c1ccc(Cl)cc1 (racemic) | 1.12 µM | 1.76 µM | 23 µM | – | – | –
15 | O=C(OC1CC2(N3CCCCC3)CC(c3ccccc3)C1C(c1ccccc1)C2)c1ccccc1 (stereo in doubt; 4c) | – | 15 µM | 97.3 µM | 0.66 µM | – | –
16 | CN(C)C12CC(OC(=O)c3ccccc3)C(C(c3ccccc3)C1)C(c1ccccc1)C2 (racemic) | – | – | – | 1.18 µM | 1.12 µM | 6.02 µM
17 | O=C(OC1CC2(N3CCCC3)CC(c3ccccc3)C1C(c1ccccc1)C2)c1ccncc1 (racemic; 7b) | – | 3.49 µM | 27.4 µM | 0.86 µM | – | –
18 | O=C(OC1CC2(N3CCCCC3)CC(c3ccccc3)C1C(c1ccccc1)C2)c1ccncc1 (racemic; 7c) | – | 16.9 µM | 113 µM | 0.65 µM | – | –
19 | CN(C)C12CC(OC(=O)c3ccc(Cl)cc3)C(C(c3ccccc3)C1)C(c1ccccc1)C2 (stereo in doubt; 5a) | – | 1.06 µM | 9.46 µM | 0.55 µM | – | –
20 | O=C(OC1CC2(N3CCCC3)CC(c3ccccc3)C1C(c1ccccc1)C2)c1ccncc1 (racemic; 11b) | – | 1.44 µM | – | 4.49 µM | – | 26.9 µM
21 | OC1CC2(N3CCCCC3)CC(c3ccccc3)C1C(c1ccccc1)C2 (racemic) | – | 13.1 µM | – | 2.77 µM | – | 34.3 µM
22 | O=C(OC1CC2(N3CCCCC3)CC(c3ccccc3)C1C(c1ccccc1)C2)c1ccc(Cl)cc1 (stereo in doubt; 5c) | – | 37.6 µM | 104 µM | 0.79 µM | – | –
23 | O=C(OC1CC2(N3CCCC3)CC(c3ccccc3)C1C(c1ccccc1)C2)c1ccc(Cl)cc1 (racemic) | 0.76 µM | 0.86 µM | 7.31 µM | – | – | –
24 | O=C(OC1CC2(N3CCCCC3)CC(c3ccccc3)C1C(c1ccccc1)C2)c1cccnc1 (stereo in doubt; 6c) | 0.48 µM | – | 0.87 µM | – | 70.9 µM | –
25 | O=C(OC1CC2(N3CCCCC3)CC(c3ccccc3)C1C(c1ccccc1)C2)c1cccnc1 (racemic) | – | – | 21.3 µM | – | – | –
26 | O=C(OC1CC2(N3CCCC3)CC(c3ccccc3)C1C(c1ccccc1)C2)c1cccnc1 (stereo in doubt; 6b) | – | 0.62 µM | 24.4 µM | 0.2 µM | – | –
27 | CN(C)C12CC(OC(=O)c3ccc(Cl)cc3)C(C(c3ccccc3)C1)C(c1ccccc1)C2 (racemic) | – | – | 4.35 µM | 1.11 µM | 2.04 µM | –
